The term pIC50 denotes the negative decadic logarithm of the IC50, by convention in mol/L.

pIC50: −log10 of the molar value. Calls of active or inactive are those of the source. No cut-off for these calls is given here.

The values that follow come from ChEMBL document CHEMBL1155462, “Structure-activity relationship for thiohydantoin androgen receptor antagonists for castration-resistant prostate cancer (CRPC)” (J Med Chem, 2010).

The test system of data set [1] is LNCaP. Nature of the data set: Inhibition of prostate specific antigen expression in human LNCAP cells in presence of fetal bovine serum. In kind it is functional, cell-based.
The test system of data set [2] is LNCaP. Briefly: Inhibition of prostate specific antigen secretion in human LNCAP cells expressing androgen receptor at 1.25 to 10 uM in presence of charcoal stripped serum. In kind it is functional, cell-based. A digest of the protocol:
(§1)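 LNCaP/AR cells were made by viral infection with an AR cDNA to express 3–5 fold higher AR levels, mimicking CRPC. They were assayed in charcoal-stripped serum to mimic androgen depletion. Read-out was PSA level, with DMSO as the vehicle.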

In data set [3] the test system is LNCaP. Briefly: Inhibition of prostate specific antigen secretion in human LNCAP cells expressing androgen receptor in presence of charcoal stripped serum. In kind it is functional, cell-based. The procedure, abridged: as §1
In a further data set the test system is Serum. Nature of the data set: Drug level in SCID mouse serum at 10 mg/kg, iv. In kind it is ADME, organism-based. Set-up: dose 10 mg/kg, route intravenous. To be noted: in vivo, read-out: Drug uptake.
Data set [4] deals with LNCaP. Nature of the data set: Inhibition of prostate specific antigen expression in human LNCAP cells at 100 to 1000 nM in presence of fetal bovine serum. In kind it is functional, cell-based.
Data set [5] relates to LNCaP. Nature of the data set: Inhibition of prostate specific antigen secretion in human LNCAP cells expressing androgen receptor at 100 to 1000 nM in presence of charcoal stripped serum. In kind it is functional, cell-based. A digest of the protocol:
as §1

Data set [6] relates to LNCaP. Briefly: Cytostatic activity against human castration-resistant LNCAP cells expressing androgen receptor xenografted in SCID mouse assessed as change in tumor size at 10 mg/kg qd measured up to 18 days. Further details: dose 10 mg/kg. In kind it is functional, organism-based. Background: In xenograft studies the graft and the host belong to different species.
Data set [7] deals with LNCaP. Briefly: Cytostatic activity against human castration-resistant LNCAP cells expressing androgen receptor xenografted in SCID mouse assessed as change in tumor size at 50 mg/kg qd measured up to 18 days. In kind it is functional, organism-based. Set-up: dose 50 mg/kg.
Data set [8] relates to LNCaP. Nature of the data set: Antitumor activity against human castration-resistant LNCAP cells expressing androgen receptor xenografted in SCID mouse assessed as change in tumor size at 10 mg/kg qd for 31 days. In kind it is functional, organism-based. Set-up: dose 10 mg/kg. The procedure, abridged: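 AR-overexpressing LNCaP cells were injected subcutaneously into the flanks of castrated SCID mice. Once tumors reached about 100–200 cubic mm, mice were randomized into groups of six. Vehicle or compound was given orally every day, and tumor volume change was followed.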

For data set [9], the system named is LNCaP. Nature of the data set: Inhibition of prostate specific antigen expression in human LNCAP cells at 0.625 to 20 uM in presence of fetal bovine serum. In kind it is functional, cell-based.
Data set [10] concerns LNCaP. Briefly: Inhibition of prostate specific antigen expression in human LNCAP cells at 0.625 to 5 uM in presence of fetal bovine serum. In kind it is functional, cell-based.
For data set [11], the system named is LNCaP. Briefly: Inhibition of prostate specific antigen expression in human LNCAP cells at 1.25 to 10 uM in presence of fetal bovine serum. In kind it is functional, cell-based.
Data set [12] deals with T1, Androgen receptor (Rattus norvegicus) (UniProt P15207).
T1 sequence (whole entry): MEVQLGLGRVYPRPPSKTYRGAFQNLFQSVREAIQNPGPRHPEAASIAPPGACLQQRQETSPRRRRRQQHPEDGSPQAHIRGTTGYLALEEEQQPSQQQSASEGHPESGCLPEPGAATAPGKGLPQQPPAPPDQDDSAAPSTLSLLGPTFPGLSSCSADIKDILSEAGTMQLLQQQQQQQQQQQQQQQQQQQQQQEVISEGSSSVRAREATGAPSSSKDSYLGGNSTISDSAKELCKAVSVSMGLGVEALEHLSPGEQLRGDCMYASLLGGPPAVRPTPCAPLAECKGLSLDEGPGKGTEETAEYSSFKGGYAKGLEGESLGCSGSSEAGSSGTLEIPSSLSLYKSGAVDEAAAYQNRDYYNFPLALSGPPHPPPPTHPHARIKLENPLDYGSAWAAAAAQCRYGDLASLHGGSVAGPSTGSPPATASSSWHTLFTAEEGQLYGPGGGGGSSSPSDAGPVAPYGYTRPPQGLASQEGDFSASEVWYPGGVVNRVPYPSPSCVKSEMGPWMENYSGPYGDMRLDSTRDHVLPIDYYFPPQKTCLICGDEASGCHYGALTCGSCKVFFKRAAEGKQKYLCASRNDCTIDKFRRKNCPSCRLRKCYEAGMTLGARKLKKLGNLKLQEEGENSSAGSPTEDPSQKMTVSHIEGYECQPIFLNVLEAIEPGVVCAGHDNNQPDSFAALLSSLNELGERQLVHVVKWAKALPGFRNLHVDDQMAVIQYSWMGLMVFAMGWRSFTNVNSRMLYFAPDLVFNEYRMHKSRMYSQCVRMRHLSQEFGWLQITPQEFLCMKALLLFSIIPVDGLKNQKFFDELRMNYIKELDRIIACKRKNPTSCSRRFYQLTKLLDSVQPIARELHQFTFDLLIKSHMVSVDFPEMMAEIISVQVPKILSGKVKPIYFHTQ
Briefly: Antagonist activity at androgen receptor in rat prostate gland at 1.25 to 10 uM by luciferase reporter gene assay. In kind it is functional, tissue-based. For orientation: A reporter such as luciferase makes a cellular process visible.

In data set [13] the test system is LAPC4. Nature of the data set: Antitumor activity against human castration and bicalutamide-resistant LAPC4 cells xenografted in SCID mouse assessed as change in tumor volume at 10 mg/kg measured up to 20 days. Further details: dose 10 mg/kg. In kind it is functional, organism-based.
Data set [14] concerns LAPC4. Briefly: Antitumor activity against human castration and bicalutamide-resistant LAPC4 cells xenografted in SCID mouse assessed as change in tumor volume measured up to 50 days. In kind it is functional.
Data set [15] addresses T1, Androgen receptor (Rattus norvegicus). Nature of the data set: Antagonist activity at androgen receptor in rat prostate gland at 0.625 to 20 uM by luciferase reporter gene assay. In kind it is functional, tissue-based.

Turning to `CNC(=O)CCCc1ccc(N2C(=S)N(c3ccc(C#N)c(C(F)(F)F)c3)C(=O)C23CCC3)cc1`, the pIC50 in the data set with LNCaP [1] and with LNCaP [3] was 7.04 each time. In addition, in the data set on LNCaP [2], the inhibition result is “Active”. The concentration in the data set on Serum was 390 µM. The outcome in the data set on LNCaP [4] was Active.

As for `CC(O)(CS(=O)(=O)c1ccc(F)cc1)C(=O)Nc1ccc(C#N)c(C(F)(F)F)c1` (centres undefined) [BICALUTAMIDE], in the data set on LNCaP [2], the inhibition entry was “inactive”. Moreover, the concentration in the data set on Serum is 10000 µM.

Turning to `N#CCCCc1ccc(N2C(=S)N(c3ccc(C#N)c(C(F)(F)F)c3)C(=O)C23CCC3)cc1`, the outcome with LNCaP [4] was Active.

`CNC(=O)c1ccc(N2C(=S)N(c3ccc(C#N)c(C(F)(F)F)c3)C(=O)C23CCCC3)cc1F`: in the data set on LNCaP [5], the outcome was Active.

Consider `CNC(=O)c1ccc(N2C(=S)N(c3ccc(C#N)c(C(F)(F)F)c3)C(=O)C2(C)C)cc1F`, for which, in the data set on LNCaP [5], the result was Active.

For the compound `CNC(=O)c1ccc(N2C(=S)N(c3ccc(C#N)c(C(F)(F)F)c3)C(=O)C23CCC3)cc1F`, the inhibition entry in the data set on LNCaP [3] was “Dose-dependent effect”. In the data set on Serum, the concentration came out at 9900 µM. Further, the outcome with LNCaP [6], with LNCaP [7], in the data set with LNCaP [8], in the data set on LNCaP [4] and in the data set with LNCaP [5] was Active.

For `CN(C)C(=O)CCCc1ccc(N2C(=S)N(c3ccc(C#N)c(C(F)(F)F)c3)C(=O)C23CCC3)cc1`, the result with LNCaP [4] was Active.

Turning to `Cc1ccc(N2C(=S)N(c3ccc(C#N)c(C(F)(F)F)c3)C(=O)C23CCC3)cc1`, the result (with LNCaP [9]; in the data set with LNCaP [10]; in the data set on LNCaP [11]; in [12]; in the data set with LAPC4 [13]) was Active. For the same compound, the pIC50 in the data set on LNCaP [1] is 6.91. Moreover, the Activity result with LAPC4 [14] was “Dose-dependent effect”. Further, the inhibition entry in the data set on LNCaP [2] is “Active”.

For the compound `Cc1ccc(N2C(=S)N(c3ccc(C#N)c(C(F)(F)F)c3)C(=O)C2(C)C)cc1`, the outcome (with LNCaP [9]; in the data set with LNCaP [10]; in the data set with LNCaP [11]; in data set [12]; in the data set on LAPC4 [13]) was Active. In [15], the result was inactive.

With `CC(O)c1ccc(N2C(=S)N(c3ccc(C#N)c(C(F)(F)F)c3)C(=O)C23CCC3)cc1` (centres undefined), the pIC50 in the data set on LNCaP [1] is 6.70.

For the compound `N#Cc1ccc(N2C(=O)C3(CCC3)N(c3ccc(CO)cc3)C2=S)cc1C(F)(F)F`, the pIC50 with LNCaP [1] is 6.70.
